ChEMBL document CHEMBL4311953, “Targeting DNA Repair in Tumor Cells via Inhibition of ERCC1-XPF” (J Med Chem, 2019)
Active and inactive are the calls of the source. No cut-off for these calls is given here.

Tests used:
[1] = target: T1, DNA excision repair protein ERCC-1/DNA repair endonuclease XPF (Homo sapiens) (UniProt P07992+Q92889); assay: Inhibition of human His6-tagged ERCC1-XPF endonuclease activity expressed in Escherichia coli BL21 (DE3) at 8 uM using [6-FAM-5'-CAGCGCTCGG(20T)CCGAGCGCTG-3'-dabcyl] as substrate measured for 12 mins by fluorescence assay
In short: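 Real-time incision of 100 nM 6-FAM/dabcyl stem-loop substrate by 25 ng recombinant ERCC1-XPF in 50 mM Tris-Cl pH 8, 20 mM NaCl, 0.5 mM DTT, 0.75 mM MnCl₂ at 25°C; fluorescence (ex 485/em 520 nm) read for 12 min.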

[2] = target: T1, DNA excision repair protein ERCC-1/DNA repair endonuclease XPF (Homo sapiens); assay: Time dependent inhibition of human His6-tagged ERCC1-XPF endonuclease activity expressed in Escherichia coli BL21 (DE3) at 3 uM using [6-FAM-5'-CAGCGCTCGG(20T)CCGAGCGCTG-3'-dabcyl] as substrate in presence of 5 to 10% DMSO by fluorescence assay
In short: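 ERCC1-XPF preincubated with 3 μM compound in 10% or 5% DMSO; reactions started at T0 with substrate, or at T12 […]. Same stem-loop incision read-out (ex 485/em 520) in Tris-Cl pH 8, MnCl2 buffer at 25°C.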

[3] = target: T1, DNA excision repair protein ERCC-1/DNA repair endonuclease XPF (Homo sapiens); assay: Binding affinity to human His6-tagged ERCC1-XPF expressed in Escherichia coli BL21 (DE3) assessed as tryptophan fluorescence quenching at 2 uM by spectrofluorimetric method relative to control
In short: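 Intrinsic tryptophan fluorescence of purified ERCC1-XPF (13–20 nM) with 2 μM ligand added from stock, protein dilution kept below 3%; excitation 295 nm, quenching read at 330 nm, room temperature.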

[4] = Binding affinity to 6-FAM-5'-CAGCGCTCGG(20T)CCGAGCGCTG-3'-dabcyl DNA (unknown origin) by spectrofluorimetric method
In short: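 FAM/dabcyl-labelled stem-loop DNA substrate excited at 490 nm, emission at 520 nm followed as a function of ligand concentration; Kd obtained by nonlinear regression assuming unimodal binding.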

[5] = target: T1, DNA excision repair protein ERCC-1/DNA repair endonuclease XPF (Homo sapiens); assay: Binding affinity to human N-terminal His6-tagged RED-tris-NTA labelled ERCC1 (96 to 297 residues)-XPF (667 to 916 residues) expressed in Escherichia coli BL21 (DE3) at 10 uM measured after 20 mins by microscale thermophoresis assay
In short: (§1)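 Truncated His-tagged dERCC1 (96-297) and dXPF (667-916) from BL21(DE3), labelled with RED-tris-NTA, at 20 nM singly or as equimolar dimer in 20 mM HEPES pH 7.4, 50 mM NaCl, 1 mM DTT, 2 mM MgCl2, 5% glycerol, 0.01% CHAPS; 10 μM compound or DMSO, 20 min room temperature; MST at high power, 670 nm emission.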

[6] = Binding affinity to RED-tris-NTA at 10 uM measured after 20 mins by microscale thermophoresis assay; in short: as §1
[7] = target: T1, DNA excision repair protein ERCC-1/DNA repair endonuclease XPF (Homo sapiens); assay: Inhibition of ERCC1-XPF-mediated nucleotide excision repair in human HCT116 cells assessed as reduction in removal of UV-induced cyclobutane pyrimidine dimer by measuring cyclobutane pyrimidine dimer level at 2 uM incubated for 1 hr prior to compound washout followed by 8 J/m2 UV irradiation and subsequent compound addition and measured after 24 hrs by DAPI staining-based immunofluorescence assay (reference value: 80%); type: cell-based; parameters: scale not given: the % may be the effect or the level left
In short: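 HCT-116 cells on coverslips, 1 h compound pretreatment, 8 J/m² UV-C (254 nm), then fresh medium with compound at 37°C up to 24 h. Fixed, HCl-denatured, stained with anti-thymine dimer antibody plus fluorescent secondary, DAPI mount. Intensity from 50 random cells per treatment, normalized; Student's t-test.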

[8] = system: HCT-116; assay: Phototoxicity against human HCT116 cells assessed as reduction in colony formation at 2 uM incubated for 1 hr prior to compound washout followed by 254 nm UV irradiation and subsequent compound addition measured after 10 days by crystal violet staining-based assay; type: functional, cell-based
In short: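 HCT-116 cells plated in triplicate (100-800 cells), attached overnight, treated 1 h with 1 or 2 μM compound, exposed to 0-10 J/m² 254 nm UV-C, then grown 10 days with inhibitor at 37°C, 5% CO₂. Crystal violet stained colonies counted; plating efficiency and surviving fraction calculated; three independent sets.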

[9] = system: HCT-116; assay: Potentiation of cyclophosphamide-induced cytotoxicity against human HCT116 cells assessed as reduction in colony formation at 2 uM incubated for 4 hrs prior to 50 uM cyclophosphamide addition for 24 hrs followed by compound washout and subsequent compound redosing and measured after 8 days by crystal violet staining-based assay; type: functional, cell-based
In short: (§2)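 HCT-116 cells plated in triplicate, attached overnight, pretreated 4 h with 1 or 2 μM compound, then cyclophosphamide (0-300 μM) added for 24 h; medium replaced with compound alone and incubated 8 more days at 37°C, 5% CO₂. Crystal violet colonies counted, surviving fraction calculated; three independent sets, Student's t-test.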

[10] = system: HCT-116; assay: Potentiation of cyclophosphamide-induced cytotoxicity against human HCT116 cells assessed as reduction in colony formation at 2 uM incubated for 4 hrs prior to 300 uM cyclophosphamide addition for 24 hrs followed by compound washout and subsequent compound redosing and measured after 8 days by crystal violet staining-based assay; type: functional; parameters: scale not given: the % may be the effect or the level left; in short: as §2
[11] = system: HCT-116; assay: Potentiation of cyclophosphamide-induced cytotoxicity against human XPF-knockout HCT116 cells assessed as reduction in colony formation at 2 uM incubated for 4 hrs prior to 50 uM cyclophosphamide addition for 24 hrs followed by compound washout and subsequent compound redosing and measured after 8 days by crystal violet staining-based assay; type: functional, cell-based
[12] = system: HCT-116; assay: Potentiation of cyclophosphamide-induced cytotoxicity against human XPF-knockout HCT116 cells assessed as reduction in colony formation at 2 uM incubated for 4 hrs prior to 300 uM cyclophosphamide addition for 24 hrs followed by compound washout and subsequent compound redosing and measured after 8 days by crystal violet staining-based assay; type: functional; parameters: scale not given: the % may be the effect or the level left
[13] = target: Cytochrome P450 2C9 (Homo sapiens, UniProt P11712); assay: Inhibition of CYP2C9 (unknown origin); type: ADME
[14] = target: Cytochrome P450 2C19 (Homo sapiens, UniProt P33261); assay: Inhibition of CYP2C19 (unknown origin); type: ADME
[15] = target: Cytochrome P450 2D6 (Homo sapiens, UniProt P10635); assay: Inhibition of CYP2D6 (unknown origin); type: ADME
[16] = target: Cytochrome P450 3A4 (Homo sapiens, UniProt P08684); assay: Inhibition of CYP3A4 (unknown origin) using midazolam as substrate; type: ADME
[17] = Protein binding in serum (unknown origin); type: ADME, cell-free
[18] = system: HCT-116; assay: Cytotoxicity against human HCT116 cells assessed as reduction in colony formation at 1 to 2 uM; details: hct-116, 2 µM
[19] = Stability of the compound in human liver microsomes; type: ADME, Microsome
[20] = Efflux ratio of permeability in human Caco2 cells; type: ADME, cell-based; details: Caco-2
[21] = target: T2, Cytochrome P450 1A2 (Homo sapiens, UniProt P05177); assay: Inhibition of CYP1A2 (unknown origin); type: ADME
T2 sequence (P05177 whole entry): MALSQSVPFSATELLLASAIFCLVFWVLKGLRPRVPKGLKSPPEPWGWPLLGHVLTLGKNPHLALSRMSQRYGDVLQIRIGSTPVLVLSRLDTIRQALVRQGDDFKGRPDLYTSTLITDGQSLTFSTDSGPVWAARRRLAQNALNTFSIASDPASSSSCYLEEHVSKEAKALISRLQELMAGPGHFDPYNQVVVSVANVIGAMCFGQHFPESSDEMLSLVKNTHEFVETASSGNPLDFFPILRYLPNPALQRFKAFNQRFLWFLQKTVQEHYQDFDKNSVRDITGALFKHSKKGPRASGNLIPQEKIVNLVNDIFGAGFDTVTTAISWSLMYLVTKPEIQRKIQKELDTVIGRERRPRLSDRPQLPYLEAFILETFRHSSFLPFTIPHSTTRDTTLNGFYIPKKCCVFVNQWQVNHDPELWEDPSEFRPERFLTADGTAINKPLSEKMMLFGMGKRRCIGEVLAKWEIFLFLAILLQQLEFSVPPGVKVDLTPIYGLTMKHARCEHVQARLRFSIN

[22] = target: T3, DNA excision repair protein ERCC-1/DNA repair endonuclease XPF (Homo sapiens, UniProt P07992+Q92889)
T3 sequence (P07992 whole entry): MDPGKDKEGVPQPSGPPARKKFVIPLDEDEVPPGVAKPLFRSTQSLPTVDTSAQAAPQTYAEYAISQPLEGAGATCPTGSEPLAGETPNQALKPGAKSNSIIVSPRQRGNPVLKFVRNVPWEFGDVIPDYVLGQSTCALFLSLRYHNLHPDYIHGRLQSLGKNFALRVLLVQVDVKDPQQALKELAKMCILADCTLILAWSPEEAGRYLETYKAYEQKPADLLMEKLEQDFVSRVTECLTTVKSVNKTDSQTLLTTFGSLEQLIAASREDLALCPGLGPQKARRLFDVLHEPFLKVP
T3 sequence (Q92889 whole entry): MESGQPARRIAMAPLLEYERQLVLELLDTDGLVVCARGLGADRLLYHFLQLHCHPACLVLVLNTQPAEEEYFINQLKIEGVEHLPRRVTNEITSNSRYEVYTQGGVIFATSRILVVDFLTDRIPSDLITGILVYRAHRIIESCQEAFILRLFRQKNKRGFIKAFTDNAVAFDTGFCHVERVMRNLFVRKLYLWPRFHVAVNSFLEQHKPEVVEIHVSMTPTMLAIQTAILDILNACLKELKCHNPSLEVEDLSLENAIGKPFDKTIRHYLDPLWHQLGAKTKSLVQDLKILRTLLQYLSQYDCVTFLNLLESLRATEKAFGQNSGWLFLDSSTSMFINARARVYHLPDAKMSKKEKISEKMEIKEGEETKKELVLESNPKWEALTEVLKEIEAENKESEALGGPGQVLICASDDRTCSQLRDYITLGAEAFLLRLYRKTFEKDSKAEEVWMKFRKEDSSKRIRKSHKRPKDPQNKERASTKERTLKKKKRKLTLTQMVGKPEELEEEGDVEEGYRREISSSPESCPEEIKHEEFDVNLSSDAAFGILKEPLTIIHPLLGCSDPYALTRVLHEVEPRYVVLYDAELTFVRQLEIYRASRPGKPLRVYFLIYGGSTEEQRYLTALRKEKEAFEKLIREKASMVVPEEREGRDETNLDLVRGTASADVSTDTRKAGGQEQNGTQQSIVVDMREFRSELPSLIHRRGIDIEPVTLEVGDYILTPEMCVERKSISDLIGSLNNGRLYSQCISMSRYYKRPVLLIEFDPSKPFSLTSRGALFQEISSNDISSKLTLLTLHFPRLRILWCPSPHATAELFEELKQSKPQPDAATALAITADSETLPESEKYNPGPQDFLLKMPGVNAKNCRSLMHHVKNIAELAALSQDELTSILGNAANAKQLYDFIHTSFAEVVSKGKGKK

[23] = target: T1, DNA excision repair protein ERCC-1/DNA repair endonuclease XPF (Homo sapiens); assay: Inhibition of ERCC1-XPF-mediated nucleotide excision repair in human HCT116 cells assessed as reduction in removal of UV-induced cyclobutane pyrimidine dimer at 2 uM incubated for 1 hr prior to compound washout followed by 8 J/m2 UV irradiation and subsequent compound addition and measured after 24 hrs by DAPI staining-based immunofluorescence assay; type: cell-based
In short: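 HCT-116 cells on coverslips pretreated 1 h with compound, then 8 J/m² UV-C (254 nm) and re-fed medium with compound; incubated at 37°C up to 24 h. Methanol-fixed, HCl-denatured cells stained with anti-thymine dimer antibody and fluorescent secondary, DAPI mounted. Intensity quantified from 50 random cells per treatment; Student's t-test.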

Sequence of Cytochrome P450 2C9 (P11712 whole entry): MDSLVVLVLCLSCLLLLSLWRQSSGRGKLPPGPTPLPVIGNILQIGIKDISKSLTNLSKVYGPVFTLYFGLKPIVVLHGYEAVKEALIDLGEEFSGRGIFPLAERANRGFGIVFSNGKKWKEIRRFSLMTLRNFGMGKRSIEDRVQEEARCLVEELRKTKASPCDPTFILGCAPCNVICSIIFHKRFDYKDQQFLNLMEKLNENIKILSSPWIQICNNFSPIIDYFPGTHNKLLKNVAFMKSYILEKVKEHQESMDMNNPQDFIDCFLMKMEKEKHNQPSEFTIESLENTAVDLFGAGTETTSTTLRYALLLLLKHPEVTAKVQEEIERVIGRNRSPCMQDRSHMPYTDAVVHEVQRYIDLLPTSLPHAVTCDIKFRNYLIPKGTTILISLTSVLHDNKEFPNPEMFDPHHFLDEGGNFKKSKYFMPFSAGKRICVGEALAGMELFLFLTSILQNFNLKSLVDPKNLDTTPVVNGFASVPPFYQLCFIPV
Sequence of Cytochrome P450 3A4 (P08684 whole entry): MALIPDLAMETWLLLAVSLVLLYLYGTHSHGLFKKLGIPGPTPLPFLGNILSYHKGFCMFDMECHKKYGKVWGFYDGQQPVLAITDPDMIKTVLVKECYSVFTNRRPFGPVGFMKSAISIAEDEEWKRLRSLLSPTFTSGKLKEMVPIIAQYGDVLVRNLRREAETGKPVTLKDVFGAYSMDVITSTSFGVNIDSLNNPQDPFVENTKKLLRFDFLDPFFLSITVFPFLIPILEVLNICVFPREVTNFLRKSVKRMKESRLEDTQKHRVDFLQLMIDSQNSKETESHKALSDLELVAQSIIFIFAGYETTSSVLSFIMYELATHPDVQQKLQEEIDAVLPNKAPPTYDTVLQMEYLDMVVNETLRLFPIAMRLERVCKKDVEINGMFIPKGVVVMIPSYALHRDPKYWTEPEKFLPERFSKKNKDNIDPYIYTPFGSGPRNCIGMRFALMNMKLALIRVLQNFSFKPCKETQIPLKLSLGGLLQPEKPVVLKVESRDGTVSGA
Sequence of Cytochrome P450 2C19 (P33261 whole entry): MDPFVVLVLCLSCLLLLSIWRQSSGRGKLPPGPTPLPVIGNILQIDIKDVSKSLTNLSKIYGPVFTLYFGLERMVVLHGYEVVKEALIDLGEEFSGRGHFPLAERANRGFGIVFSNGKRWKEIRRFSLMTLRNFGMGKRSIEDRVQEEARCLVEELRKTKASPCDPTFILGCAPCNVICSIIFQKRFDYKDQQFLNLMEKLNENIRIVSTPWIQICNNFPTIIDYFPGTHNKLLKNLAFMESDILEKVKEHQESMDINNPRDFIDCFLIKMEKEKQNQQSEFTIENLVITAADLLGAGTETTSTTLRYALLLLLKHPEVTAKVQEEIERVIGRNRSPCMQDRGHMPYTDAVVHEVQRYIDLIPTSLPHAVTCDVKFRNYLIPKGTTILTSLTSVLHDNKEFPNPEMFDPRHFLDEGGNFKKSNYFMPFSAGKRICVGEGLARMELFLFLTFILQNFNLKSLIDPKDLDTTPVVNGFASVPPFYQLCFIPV
Sequence of Cytochrome P450 2D6 (P10635 whole entry): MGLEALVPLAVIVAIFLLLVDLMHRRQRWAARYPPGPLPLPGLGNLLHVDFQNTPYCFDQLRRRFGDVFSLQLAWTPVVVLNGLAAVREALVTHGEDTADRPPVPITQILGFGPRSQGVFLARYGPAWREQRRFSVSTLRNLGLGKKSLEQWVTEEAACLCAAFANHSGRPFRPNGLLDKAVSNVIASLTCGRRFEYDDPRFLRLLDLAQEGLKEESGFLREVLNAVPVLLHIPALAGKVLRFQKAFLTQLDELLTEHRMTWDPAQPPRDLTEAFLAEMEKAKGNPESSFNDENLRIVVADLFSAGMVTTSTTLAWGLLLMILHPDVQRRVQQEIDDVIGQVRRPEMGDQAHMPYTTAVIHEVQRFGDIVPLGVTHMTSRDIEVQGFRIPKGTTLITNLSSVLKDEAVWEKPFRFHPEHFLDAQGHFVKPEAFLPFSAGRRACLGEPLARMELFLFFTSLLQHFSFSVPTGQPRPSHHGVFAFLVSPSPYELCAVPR

COc1ccc2nc3cc(Cl)ccc3c(Nc3ccc(O)c(CN4CCN(CCN(C)C)CC4)c3)c2c1
inhibition [1]: Active
TDI [2]: Active
Activity [3]: 23%
Kd [4]: 2.1 µM
Activity [5]: Active
Activity [6]: inactive
Activity [7]: 60%
Activity [8]: Active
Activity [9]: Active
Activity [10]: 100%
Activity [11]: Active
Activity [12]: 100%
IC50 [13]: > 1 µM
IC50 [14]: > 1 µM
IC50 [15]: > 1 µM
IC50 [16]: > 1 µM
PB [17]: Active
Activity [18]: Non-Toxic

COc1ccc2nc3cc(Cl)ccc3c(Nc3ccc(O)c(CN4CCN(C)CC4)c3)c2c1
inhibition [1]: Active
Stability [19]: Unstable
efflux ratio [20]: 11.2
IC50 [21]: 10 to 50 µM
IC50 [13]: 10 to 50 µM
IC50 [14]: 10 to 50 µM
IC50 [15]: 1 to 10 µM
IC50 [16]: 1 to 10 µM
PB [17]: Active
IC50 [22]: 1.86 µM

COc1ccc2nc3cc(Cl)ccc3c(Nc3ccc(O)c(CN4CCN(C5CCCCC5)CC4)c3)c2c1
inhibition [1]: Active

COc1ccc2nc3cc(Cl)ccc3c(Nc3ccc(O)c(CN4CCN(c5ccc(Cl)c(Cl)c5)CC4)c3)c2c1
Activity [3]: 3%
inhibition [23]: inactive
